# Shown are actives, neighbours in structure and some others; about 4.4% of the full set was active somewhere.
# HTR2A ag: agonists of mouse serotonin 5-HT2A receptor (HTR2A); P35363; activation, % at 7.6 µM; CHO-K1 mHTR2A beta-arrestin complementation, luminescence; percent of 30 µM serotonin response; 360,000 tested, 0.66% active;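 active = activation above a run cutoff, the mean activation of all tested compounds plus 3 SD, cut at about 14% in these data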;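 also: 0% = plate median of compound wells and 100% = 30 µM serotonin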
# Target sequence (P35363 whole entry, looked up): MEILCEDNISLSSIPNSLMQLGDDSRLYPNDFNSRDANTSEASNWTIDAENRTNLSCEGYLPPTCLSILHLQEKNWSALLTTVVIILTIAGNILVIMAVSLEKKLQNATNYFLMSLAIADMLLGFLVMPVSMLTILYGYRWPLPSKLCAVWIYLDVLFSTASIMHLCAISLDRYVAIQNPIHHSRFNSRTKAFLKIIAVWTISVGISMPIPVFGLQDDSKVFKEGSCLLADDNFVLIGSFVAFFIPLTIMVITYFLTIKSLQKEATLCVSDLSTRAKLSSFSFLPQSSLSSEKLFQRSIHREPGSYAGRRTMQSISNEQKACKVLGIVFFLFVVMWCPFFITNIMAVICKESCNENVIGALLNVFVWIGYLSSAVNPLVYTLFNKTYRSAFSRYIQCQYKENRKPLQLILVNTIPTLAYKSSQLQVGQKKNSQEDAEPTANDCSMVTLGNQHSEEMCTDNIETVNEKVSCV
# bovine MsrA act: bovine methionine sulfoxide reductase A activation | activation, % at 10.6 µM | purified bovine MsrA, absorbance read-out | AID 602163 | 360,000 tested, 0.3% active; in the data active = activation above about 7.5%;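 also: 0% = vehicle and 100% = reference activator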
# MsrA inhibitor: inhibitors of bovine MsrA; purified bovine MsrA, absorbance read-out; inhibition, % at 15.5 µM; 360,000 tested, 0.75% active; AID 651718; in the data active = inhibition above about 4.5%;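 also: 0% = vehicle wells with enzyme and 100% = reference inhibitor wells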
# AI-2 QS modul: modulates the Vibrio harveyi AI-2 quorum sensing system; 300,000 tested, 0.4% active; Vibrio harveyi JMH597 AI-2 luminescence/OD600 ratio, 9 h; hits give low values; strain lacks LuxN and CqsS sensors; 0 = neutral-control median; AID 2094; activity change, % at 7.5 µM; in the data active = activity change below about -75%, passing the limit was not always enough;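 also: luminescence divided by OD600 gain over 9 h not by final OD600 alone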
# AHR act: human AHR activation | P35869 | AHR-responsive luciferase reporter cells, luminescence | activation, % at 5 µM | 320,000 tested, 2.5% active | AID 2796; in the data active = activation above about 47%;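 also: 0% = vehicle wells and 100% = reference agonist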
# TbMetRS inhib: Trypanosoma brucei MetRS inhibition; purified T. brucei MetRS, ATP depletion, Kinase-Glo luminescence; inhibition, % at 11.9 µM; 360,000 tested, 0.4% active; AID 624268;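 active = inhibition above a per-plate cutoff of the control wells' mean inhibition plus 3 SD, cut at about 5.5% in these data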;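 also: 0% = DMSO wells median and 100% = median of wells with control inhibitor compound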
#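 assay system = parasite MetRS enzyme | timing = 15 min preincubation, 2 h reaction, all 25 °C | evaluation = percent inhibition relative to median high and low control wells | medium = HEPES buffer containing pyrophosphatase, BSA, spermine, DTT | compound = single dose, 11.9 µM final nominal, 0.9% final DMSO | detection = Kinase-Glo luminescence, ATP depletion format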
# The depositor's hits bear a star; ? = inconclusive; . = no result shown.
SMILES,HTR2A ag,bovine MsrA act,MsrA inhibitor,AI-2 QS modul,AHR act,TbMetRS inhib
S=C(N/N=C/c1ccc2c(c1)OCO2)NC1CC2CCC1C2 (centres undefined),4,-9,1,-10,68*,-1
Cc1oc2cc(O)ccc2c(=O)c1Oc1ccccc1Br,1,-1,1,29,59*,0
CCOC(=O)c1sc(=S)[nH]c1C,-1,8.4*,4,.,.,0
CC1(C)CC(=O)c2c(nc(SCC(=O)Nc3nsc(-c4ccccc4)n3)c(C#N)c2-c2ccccc2)C1,-4,0,1,14,2,0
Cc1ccccc1-n1c(SCc2ccccn2)nc2n[nH]c(C)c2c1=N,2,-4,1,21,66*,-1
Cc1ccc(C(=O)NCCc2c[nH]c3ccccc23)s1,-4,-10,-2,?,15,0
COC(=O)N1C[C@H](OCCCOCc2ccccc2)[C@H]2C[C@@H]1c1ccccc1O2,.,.,-1,.,.,.
CN1N=C2c3ccccc3CCC2C1c1ccc(F)cc1 (centres undefined),-3,0,0,3,76*,0
CN(C)c1ccc(-c2ccnc3c2CC(C)(C(=O)NCc2cccc(Cl)c2)O3)cc1 (centres undefined),5,-8,1,.,.,0
O=C(C[C@H]1CC[C@H]2[C@@H](COC[C@@H](O)CN2S(=O)(=O)c2ccc(F)cc2)O1)N[C@@H]1CCN(Cc2ccccc2)C1,-1,.,0,.,.,0
C/C(=N\Nc1cccc2cccnc12)c1ccccc1O,5,-5,0,25,50*,1
CCOC(=O)CCCNc1ccc([N+](=O)[O-])cc1[N+](=O)[O-],0,-14,1,19,6,-2
Cc1cc(/C=C\c2ccccc2)nc2ccccc12,1,-4,0,0,62*,0
N#Cc1ccccc1OCC(=O)NNC(=O)CCNC(=O)c1ccccc1,0,-10,-1,.,1,0
CN(CCC(=O)Nc1ccc(Br)cc1)Cc1ccccc1,-6,-12,.,1,11,25*
COc1cc(/C=C/C(=O)N2CCCc3ccccc32)cc(OC)c1OC,0,-3,0,-5,55*,-1
CCCCCCCn1c(C)nnc1-c1cnn(C)c1N,2,-2,-1,1,70*,0
O=S(=O)(c1cccc2ccccc12)N1CCC2CC1c1cc(-c3ccc4c(c3)OCO4)ccc12 (centres undefined),-4,-4,0,.,.,-1
COC(=O)C1=C(C)N(C)C(=NCc2ccccc2)NC1c1cccc(Cl)c1 (centres undefined),.,.,0,.,.,.
CCOC(=O)c1c(C)[nH]c(O)c1C=Nc1ccc(C(F)(F)F)cc1,0,-1,2,-8,62*,-1
Cn1c(CCCOc2ccc(Cl)cc2Cl)nnc1SCC(=O)Nc1ccc(F)c(Cl)c1,0,-3,-1,-6,1,0
Clc1cccc(C2Nc3cccc4cccc(c34)N2)c1Cl,0,-3,0,26,59*,-1
CC1(c2ccccc2)C(C#N)C(=O)NC(=O)C1C#N (centres undefined),0,1,0,.,.,0
Cc1ccc(-n2sc3ccccc3c2=O)cc1S(=O)(=O)N1CCCCC1,17*,4,1,41,8,0
COc1cccc(/C=N/n2c(-c3n[nH]c4c3CCC4)n[nH]c2=S)c1O,2,-4,1,25,24,-2
SMILES,HTR2A ag,bovine MsrA act,MsrA inhibitor,AI-2 QS modul,AHR act,TbMetRS inhib
Cc1cc(NS(=O)(=O)c2c(C)c(C)cc(C)c2C)no1,-5,-4,0,28,3,0
O=C(Oc1ccc(NC2=C(Cl)C(=O)c3ccccc3C2=O)cc1)c1ccc([N+](=O)[O-])cc1,4,-4,.,20,.,-1
CCNC(=S)N/N=C/c1cn(Cc2ccccc2F)c2ccccc12,-2,-4,2,23,51*,-1
NCC(c1ccccc1Cl)c1c[nH]c2ccccc12 (centres undefined),-1,-3,-1,5,57*,0
C=CCN1C=C/C(=C\C=C(C#N)C#N)c2ccccc21,-7,-2,-1,1,53*,6
CCC(Cc1ccccc1)NC(=O)c1ccc2nc(N3CCOCC3)sc2c1 (centres undefined),-3,-3,0,8,59*,0
CCOc1ccc(-c2nc(C#N)c(NCc3ccc4c(c3)OCO4)o2)cc1,-2,-7,0,23,56*,0
Cc1ccnc(Nc2nc(-c3ccc(O)c(O)c3)cs2)c1,0,-7,0,.,55*,-1
CCCCNC(=O)c1cc2c(-c3ccc(Cl)cc3)nn(C)c2s1,0,-3,0,37,50*,0
CCOC(=O)CN1CC23C=CC(O2)C(C(=O)Nc2ccc(OCC)cc2)C3C1=O (centres undefined),0,-4,1,20,-2,0

# Screens as filed in PubChem.
